The results in this text go back to ChEMBL document CHEMBL3244267, “Antineoplastic properties of arylsulfonylhdrazones of 3-formylpyridazine 2-oxide and 4-formylpyrimidine 3-oxide” (J Med Chem, 1978).

Active and inactive are the calls of the source. The calls are words filed in the database; no cut-off is given here.

Data set [1] has as its system Sarcoma-180. In words: Antitumor activity against mouse Sarcoma 180 cells allografted in CD-1 mouse assessed as mouse survival at 40 mg/kg, ip qd for 6 consecutive days starting 24 hrs post implantation measured after 50 days relative to control. The data set is classed as functional. The note with it: Sarcoma-180, ip, route intraperitoneal. The method in brief:
(§1)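 Female CD-1 mice carrying Sarcoma 180 ascites cells from 7-day donor tumors. Given intraperitoneal doses daily for six consecutive days beginning 24 h after implantation; groups of 10 mice, 5 for some. Read-out is the percentage of mice in each group alive more than 50 days.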

The subject of data set [2] is Sarcoma-180. In words: Antitumor activity against mouse Sarcoma 180 cells allografted in CD-1 mouse assessed as mouse survival at 60 mg/kg, ip qd for 6 consecutive days starting 24 hrs post implantation measured after 50 days relative to control. The data set is classed as functional. The following applies: Sarcoma-180, ip, route intraperitoneal. The method in brief: as §1

Data set [3] concerns Sarcoma-180. In words: Antitumor activity against mouse Sarcoma 180 cells allografted in CD-1 mouse assessed as mouse survival at 80 mg/kg, ip qd for 6 consecutive days starting 24 hrs post implantation measured after 50 days relative to control. In kind it is functional. The note with it: Sarcoma-180, ip, route intraperitoneal. Summed up:
as §1

For data set [4], the system named is Sarcoma-180. In words: Antitumor activity against mouse Sarcoma 180 cells allografted in CD-1 mouse assessed as increase in average survival time at 40 mg/kg, ip qd for 6 consecutive days starting 24 hrs post implantation measured relative to control. In kind it is functional. The following applies: route intraperitoneal. The method in brief: (§2)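 Sarcoma 180 ascites cells propagated in female CD-1 mice; implanted from donors carrying 7-day tumors. Dosed intraperitoneally once daily for six days starting 24 h post-implant; 10 mice per group, 5 for some groups. %T/C = average survival time (treated/control) × 100; mice surviving more than 50 days counted as 50 days. Body-weight change over the therapy period also recorded.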

Data set [5] concerns Sarcoma-180. In words: Antitumor activity against mouse Sarcoma 180 cells allografted in CD-1 mouse assessed as increase in average survival time at 60 mg/kg, ip qd for 6 consecutive days starting 24 hrs post implantation measured relative to control. In kind it is functional. The note with it: route intraperitoneal. The method in brief: as §2
Data set [6] has as its system Sarcoma-180. In words: Antitumor activity against mouse Sarcoma 180 cells allografted in CD-1 mouse assessed as increase in average survival time at 80 mg/kg, ip qd for 6 consecutive days starting 24 hrs post implantation measured relative to control. In kind it is functional. The following applies: route intraperitoneal. Summed up:
as §2

Data set [7] deals with Mus musculus. The data set can be described thus: Toxicity in mouse Sarcoma 180 cells allografted CD-1 mouse assessed as change in body weight at 40 mg/kg, ip qd for 6 consecutive days starting 24 hrs post implantation (reference value: +13.5 %). In kind it is organism-based. Set-up: dose 40 mg/kg, route intraperitoneal. The following applies: in vivo.
Data set [8] has as its system Mus musculus. In words: Toxicity in mouse Sarcoma 180 cells allografted CD-1 mouse assessed as change in body weight at 60 mg/kg, ip qd for 6 consecutive days starting 24 hrs post implantation (reference value: +13.5 %). In kind it is organism-based. Set-up: dose 60 mg/kg, route intraperitoneal. The following applies: in vivo.
Data set [9] relates to Mus musculus. The data set can be described thus: Toxicity in mouse Sarcoma 180 cells allografted CD-1 mouse assessed as change in body weight at 80 mg/kg, ip qd for 6 consecutive days starting 24 hrs post implantation (reference value: +13.5 %). Set-up: dose 80 mg/kg, route intraperitoneal. The data set is classed as organism-based. The following applies: in vivo.
For data set [10], the system named is L1210. The data set can be described thus: Antitumor activity against mouse L1210 cells allografted in […] mouse assessed as increase in average survival time at 60 to 100 mg/kg, ip qd for 6 consecutive days starting 24 hrs post implantation relative to control.
Data set [11] relates to Sarcoma-180. In words: Antitumor activity against mouse Sarcoma 180 cells allografted in CD-1 mouse assessed as increase in average survival time at 80 mg/kg, ip qd for 6 consecutive days starting 24 hrs post implantation measured relative to control.
For data set [12], the system named is L1210. The data set can be described thus: Antitumor activity against mouse L1210 cells allografted in CDF-1 mouse assessed as increase in average survival time at 60 to 100 mg/kg, ip qd for 6 consecutive days starting 24 hrs post implantation relative to control. The following applies: dose mg/kg 60-100; route intraperitoneal.

For `O=S(=O)(N/N=C/c1ccnc[n+]1[O-])c1ccccc1`, the survival at 40 mg/kg in the data set on Sarcoma-180 [1] worked out at 0%. The survival at 60 mg/kg with Sarcoma-180 [2] was found to be 0%. Besides, the survival at 80 mg/kg in the data set on Sarcoma-180 [3] worked out at 0%. Besides, the T/C worked out at 89% in the data set with Sarcoma-180 [4], 97% in the data set with Sarcoma-180 [5] and 112% with Sarcoma-180 [6]. For the same compound, the Activity in the data set with Mus musculus [7] is 16.3%; with Mus musculus [8], 11.2%; in the data set on Mus musculus [9] it was 9.6%. For the same compound, the outcome with L1210 [10] and with Sarcoma-180 [11] was inactive.
Turning to `COc1ccc(S(=O)(=O)N/N=C/c2cccc[n+]2[O-])cc1`, the T/C with L1210 [12] is 234%.
For the compound `COc1ccc(S(=O)(=O)N/N=C/c2ccnc[n+]2[O-])cc1`, the survival at 40 mg/kg in the data set on Sarcoma-180 [1] amounted to 0%. Also, the survival at 60 mg/kg with Sarcoma-180 [2] worked out at 0%. For the same compound, the survival at 80 mg/kg in the data set with Sarcoma-180 [3] turned out to be 0%. Further, the T/C is reported as 96% in the data set on Sarcoma-180 [4], 100% in the data set on Sarcoma-180 [5] and 94% in the data set with Sarcoma-180 [6]. Moreover, the Activity with Mus musculus [7] was determined as 20.3%; in the data set with Mus musculus [8], 10.8%; in the data set on Mus musculus [9], 13.9%. In addition, the outcome with L1210 [10] and with Sarcoma-180 [11] was inactive.
For `O=S(=O)(N/N=C/c1cccc[n+]1[O-])c1ccccc1`, the survival at 40 mg/kg in the data set on Sarcoma-180 [1] is 20%. In addition, the T/C in the data set on Sarcoma-180 [4] was 235%; in the data set with L1210 [12] it was 126%. In the data set on Mus musculus [7], the Activity is -2.6%.
For `O=S(=O)(N/N=C/c1cccn[n+]1[O-])c1ccccc1`, the survival at 40 mg/kg with Sarcoma-180 [1] was determined as 10%. In addition, the survival at 60 mg/kg with Sarcoma-180 [2] came out at 10%. Further, the survival at 80 mg/kg in the data set with Sarcoma-180 [3] amounted to 40%. Besides, the T/C in the data set on Sarcoma-180 [4] is given as 194%; in the data set with Sarcoma-180 [5], 230%; with Sarcoma-180 [6] it was 274%. Further, the Activity in the data set with Mus musculus [7] was -2.9%; in the data set on Mus musculus [8], -3.8%; in the data set on Mus musculus [9] it was -3.5%. In the data set with L1210 [10], the outcome was inactive.
On to `Cc1ccc(S(=O)(=O)N/N=C/c2cccc[n+]2[O-])cc1`, for which the T/C with L1210 [12] came out at 170%.
As to `Cc1ccc(S(=O)(=O)N/N=C/c2ccnc[n+]2[O-])cc1`, in the data set on Sarcoma-180 [1], the survival at 40 mg/kg was 0%. The survival at 60 mg/kg in the data set with Sarcoma-180 [2] amounted to 0%. In addition, the survival at 80 mg/kg with Sarcoma-180 [3] stood at 0%. Further, the results for the T/C with Sarcoma-180 [4], in the data set with Sarcoma-180 [5] and in the data set with Sarcoma-180 [6] were 115%, 100% and 103%, respectively. Also, the Activity was 19.6% in the data set on Mus musculus [7], 16.5% with Mus musculus [8] and 15.2% in the data set on Mus musculus [9]. The result in the data set with L1210 [10] and in the data set on Sarcoma-180 [11] was inactive.
On to `Cc1ccc(S(=O)(=O)N/N=C/c2cccn[n+]2[O-])cc1`, for which the survival at 40 mg/kg in the data set on Sarcoma-180 [1] worked out at 10%. Moreover, the survival at 60 mg/kg in the data set with Sarcoma-180 [2] was determined as 20%. For the same compound, in the data set with Sarcoma-180 [3], the survival at 80 mg/kg was 60%. For the same compound, the results for the T/C with Sarcoma-180 [4], in the data set on Sarcoma-180 [5] and with Sarcoma-180 [6] were 164%, 254% and 315%, respectively. Besides, the Activity with Mus musculus [7] is reported as -0.2%; in the data set with Mus musculus [8], -3.2%; with Mus musculus [9], -4.9%. In addition, the result in the data set with L1210 [10] was inactive.
Regarding `COc1ccc(S(=O)(=O)N/N=C/c2cccn[n+]2[O-])cc1`, the survival at 40 mg/kg in the data set with Sarcoma-180 [1] came out at 10%. Moreover, in the data set with Sarcoma-180 [2], the survival at 60 mg/kg is 20%. Besides, the survival at 80 mg/kg in the data set with Sarcoma-180 [3] is 0%. Besides, the values for the T/C in the data set with Sarcoma-180 [4], with Sarcoma-180 [5] and in the data set on Sarcoma-180 [6] were 231%, 218% and 193%, respectively. The Activity is given as -1.6% in the data set with Mus musculus [7], -3.2% with Mus musculus [8] and -4.3% in the data set with Mus musculus [9]. Also, the outcome with L1210 [10] was inactive.
